ChEMBL document CHEMBL1152455, “Ribosome protection prevents azithromycin-mediated quorum-sensing modulation and stationary-phase killing of Pseudomonas aeruginosa” (2007)
Activity calls are given as the source filed them. No cut-off for these calls is given here.

Legend:
[1] = test system: Pseudomonas aeruginosa; assay: Bactericidal activity against stationary-phase Pseudomonas aeruginosa PT1300 culture harboring vector pEX1.8 after 20 to 22 hrs by plating serial dilution method; format: functional, organism-based
Outline: (§1)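 Overnight LB cultures (with carbenicillin 100 μg/ml or gentamicin 15 μg/ml for plasmid strains) were diluted to OD600 0.05 in antibiotic-free LB and grown at 37°C to stationary phase. Azithromycin was added to 2-ml aliquots at similar cell densities, and incubation continued 20–22 h at 37°C. Viable counts came from serial dilutions plated on LB agar.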

[2] = test system: Pseudomonas aeruginosa; assay: Antimicrobial activity against exponential-phase Pseudomonas aeruginosa PT1323 cultures harboring mutation in bacterial rhlA protein and expressing rhamnosyltransferase rhlAB gene at 1 mg/ml after 18 hrs by susceptibility assay; format: functional, organism-based
Outline: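 LB agar plates with an azithromycin gradient (maximal 1 mg/ml) were streaked with each strain. Plates were read after 18 h at 37°C.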

[3] = test system: Pseudomonas aeruginosa; assay: Bactericidal activity against stationary-phase Pseudomonas aeruginosa PT1300 culture harboring vector pEX1.8 at 1 to 16 ug/ml after 22 hrs by plating serial dilution method in presence of 1 mM Mg2+; format: functional, organism-based
Outline: (§2)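 Stationary-phase LB cultures of PT1300 or PT1308 received azithromycin plus 1 mM MgSO4, then 22 h at 37°C. Viable counts came from serial dilutions plated on LB agar. Values are means ± standard deviations of three independent experiments.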

[4] = test system: Pseudomonas aeruginosa; assay: Inhibition of rhamnolipid production in Pseudomonas aeruginosa PT1300 harboring vector pEX1.8 up to 50 ug/ml incubated for 24 hrs at 37 degC further 24 hrs at 25 degC; format: functional, organism-based
Outline: (§3)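 SW plates (M9 with 0.1% glutamate replacing NH4Cl, 0.2% glucose, 1 mM MgSO4) carried an azithromycin gradient of 0–50 μg/ml. Three-μl droplets of about 10^6 CFU were spotted at equal spacing. Plates were incubated 24 h at 37°C, then 24 h at 25°C.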

[5] = test system: Pseudomonas aeruginosa; assay: Bactericidal activity against stationary-phase Pseudomonas aeruginosa PT1308 culture expressing Clostridium perfringens 23S rRNA methylase ErmBP at 1 to 16 ug/ml after 22 hrs by plating serial dilution method in presence of 1 mM Mg2+; format: functional, organism-based; outline: as §2
[6] = test system: Pseudomonas aeruginosa; assay: Bactericidal activity against Pseudomonas aeruginosa PT1323 harboring rhlAB-encoding pAKRHL at 2 to 18 ug/ml after 22 hrs by plating serial dilution method; format: functional; outline: as §1
[7] = test system: Pseudomonas aeruginosa; assay: Bactericidal activity against stationary-phase Pseudomonas aeruginosa PT1308 culture expressing Clostridium perfringens 23S rRNA methylase ErmBP assessed as effect on cell viability at 1 to 16 ug/ml after 22 hrs by plating serial dilution method; format: functional, organism-based; outline: as §1
[8] = test system: Pseudomonas aeruginosa; assay: Inhibition of swarming motility of Pseudomonas aeruginosa PT1300 harboring vector pEX1.8 at 2 ug/ml after 18 hrs; format: functional, organism-based
Outline: (§4)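 Swarm plates were 0.5% agar M9 with 0.2% glucose, 1 mM MgSO4 and 0.05% glutamate as nitrogen source, containing azithromycin. Three μl of overnight LB culture was spotted, and plates were read after 18 h at 37°C.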

[9] = test system: Pseudomonas aeruginosa; assay: Inhibition of elastase production in Pseudomonas aeruginosa PT1300 harboring vector pEX1.8 after 18 hrs by elastin Congo red assay; format: functional, organism-based
Outline: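 Cultures grew 7 h in Pseudomonas broth. Supernatant was mixed with excess elastin Congo red (4 mg/ml) in 0.1 M Tris pH 7.4, 1 mM CaCl2 and held 18 h at 37°C. After centrifugation, A495 was read and expressed as OD495/OD600 of the culture. Values are means ± standard deviations of five independent experiments.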

[10] = test system: Pseudomonas aeruginosa; assay: Inhibition of rhamnolipid production in azithromycin-hypersusceptible Pseudomonas aeruginosa 11B harboring mexX deletion mutant incubated for 24 hrs at 37 degC further 24 hrs at 25 degC; format: functional, organism-based; outline: as §3
[11] = test system: Pseudomonas aeruginosa; assay: Inhibition of rhamnolipid production in Pseudomonas aeruginosa PT1323 harboring pAKRHL expressing rhlAB gene up to 50 ug/ml incubated for 24 hrs at 37 deg C further 24 hrs at 25 deg C; format: functional, organism-based; outline: as §3
[12] = test system: Pseudomonas aeruginosa; assay: Inhibition of swarming motility of Pseudomonas aeruginosa PT1308 expressing Clostridium perfringens 23S rRNA methylase ErmBP at 2 ug/ml after 18 hrs; format: functional, organism-based; outline: as §4
[13] = test system: Pseudomonas aeruginosa; assay: Inhibition of rhamnolipid production in Pseudomonas aeruginosa 12B overexpressing mexXY incubated for 24 hrs at 37 degC further 24 hrs at 25 degC; format: functional, organism-based; outline: as §3
[14] = test system: Pseudomonas aeruginosa; assay: Bactericidal activity against Pseudomonas aeruginosa PT1332 rhlA mutant harboring vector pAK1900 at 2 to 18 ug/ml after 22 hrs by plating serial dilution method; format: functional; outline: as §1
[15] = Ratio of bactericidal activity against Pseudomonas aeruginosa PT712 harboring mutation in bacterial rhlA protein to bactericidal activity against wild type Pseudomonas aeruginosa PAO1 PT5; format: functional; outline: as §1

Q: What does the source list for `CC[C@H]1OC(=O)[C@H](C)[C@@H](O[C@H]2C[C@@](C)(OC)[C@@H](O)[C@H](C)O2)[C@H](C)[C@@H](O[C@@H]2O[C@H](C)C[C@H](N(C)C)[C@H]2O)[C@](C)(O)C[C@@H](C)CN(C)[C@H](C)[C@@H](O)[C@]1(C)O` [AZITHROMYCIN]?
A: Activity [1]: Dose-dependent effect; Activity [2]: inactive; Activity [3]: inactive; inhibition [4]: Active; Activity [5]: inactive; Activity [6]: 4; Activity [7]: inactive; inhibition [8]: Active; inhibition [9]: Dose-dependent effect; inhibition [10]: Active; inhibition [11]: inactive; inhibition [12]: inactive; inhibition [13]: inactive; Activity [14]: 1; Ratio [15]: 1000
